Results published in ChEMBL document CHEMBL4014329, “Selective Inhibition of Escherichia coli RNA and DNA Topoisomerase I by Hoechst 33258 Derived Mono- and Bisbenzimidazoles” (J Med Chem, 2017).
≈ marks a conversion by molar mass, not a printed value. Calls of active or inactive are those of the source. The calls are words filed in the database; no cut-off is given here.

Key:
Acinetobacter baumannii = test: Antibacterial activity against Acinetobacter baumannii ATCC 19606 after 24 hrs by microbroth dilution method; assay type: functional; settings: ATCC 19606 = CIP 70.34 = JCM 6841, 24 h
Procedure, shortened: (§1)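 Microbroth dilution per CLSI guidelines. Organisms grown in Mueller−Hinton broth at 37 °C with shaking to log phase, pelleted, resuspended in 0.85% saline to OD625 0.1. Final inoculum 5 × 10^5 CFU/mL; triplicate; 24 h at 37 °C. OD625 read; MIC = lowest concentration completely inhibiting growth versus untreated controls.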

Enterococcus faecium = test: Antibacterial activity against Enterococcus faecium BM4105RF after 24 hrs by microbroth dilution method; assay type: functional
Procedure, shortened: (§2)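 Mueller-Hinton broth cultures grown at 37 °C with shaking to log phase, pelleted, resuspended in 0.85% saline to OD625 0.1. Broth microdilution per CLSI guidelines, final inoculum 5 × 10^5 CFU/mL, in triplicate, 24 h at 37 °C. Growth read as OD625. MIC is the lowest concentration giving complete growth inhibition versus untreated controls.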

[1] = tested on: Staphylococcus epidermidis; test: Antibacterial activity against Staphylococcus epidermidis ATCC 12384 after 24 hrs by microbroth dilution method; assay type: functional; settings: ATCC 12384, 24 h; procedure, shortened: as §1
Enterobacter cloacae = test: Antibacterial activity against Enterobacter cloacae ATCC 13047 after 24 hrs by microbroth dilution method; assay type: functional; settings: ATCC 13047, 24 h; procedure, shortened: as §1
Escherichia coli [2] = test: Inhibition of Escherichia coli RNA topoisomerase 1 using circular RNA as substrate up to 50 uM after 1.5 hrs by SDS-PAGE analysis
Procedure, shortened: (§3)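 10 nM E. coli topoisomerase I premixed with reaction buffer and inhibitor diluted in DMSO, then circular RNA substrate added; 1.5 h incubation. Stopped with proteinase K/SDS/EDTA buffer. Trefoil RNA knot product separated from circular substrate on 15% TBE−urea gels and detected by phosphorimaging. DMSO-only control included.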

Escherichia coli [3] = test: Inhibition of Escherichia coli DNA gyrase using relaxed plasmid pBAD-GFPuv as substrate after 30 mins by agarose gel electrophoresis
Citrobacter freundii = test: Antibacterial activity against Citrobacter freundii 4747CFAA after 24 hrs by microbroth dilution method; assay type: functional; procedure, shortened: as §1
Escherichia coli [4] = test: Antibacterial activity against Escherichia coli ATCC 25922 after 24 hrs by microbroth dilution method; assay type: functional; settings: ATCC 25922, 24 h; procedure, shortened: as §1
DU-145 = test: Cytotoxicity against human DU145 cells after 48 hrs by SRB assay; assay type: cell-based; settings: for Activity: human, du-145, 48 h; for IC50: Homo sapiens, DU-145, 48 h
Procedure, shortened: (§4)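 Cells cultured per ATCC protocols, seeded and grown 24 h (37 °C, 5% CO2), then treated in triplicate at final 20, 10, 5, 2.5, 1.25, 0.625 and 0.0625 μM for 48 h. Fixed with cold TCA (16% final, 4 °C, 1 h), stained with SRB in 1% acetic acid, dye solubilized in 10 mM Tris base, A560 read. IC50 derived; study in duplicate.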

Staphylococcus aureus [5] = test: Antibacterial activity against methicillin-resistant Staphylococcus aureus A960649 after 24 hrs by microbroth dilution method; assay type: functional; settings: A960649, 24 h; procedure, shortened: as §2
Pseudomonas aeruginosa = test: Antibacterial activity against Pseudomonas aeruginosa ATCC 27853 after 24 hrs by microbroth dilution method; assay type: functional; settings: ATCC 27853, 24 h; procedure, shortened: as §1
Klebsiella pneumoniae = test: Antibacterial activity against Klebsiella pneumoniae NR15410 after 24 hrs by microbroth dilution method; assay type: functional; settings: NR15410, 24 h; procedure, shortened: as §1
Shigella flexneri = test: Antibacterial activity against Shigella flexneri 2457NR517 after 24 hrs by microbroth dilution method; assay type: functional; settings: 2457NR517, 24 h; procedure, shortened: as §2
[6] = Inhibition of Escherichia coli DNA topoisomerase 1 using plasmid pBAD-GFPuv as substrate after 15 mins by agarose gel electrophoresis
Procedure, shortened: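 E. coli topoisomerase I at 6 nM relaxing 150 ng supercoiled pBAD-GFPuv. 15 min at 37 °C, phenol-stopped, 1% agarose gel, ethidium stain. IC50 is the concentration leaving 50% DNA supercoiled; three independent determinations.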

Enterococcus faecalis = test: Antibacterial activity against Enterococcus faecalis ATCC 29212 after 24 hrs by microbroth dilution method; assay type: functional; settings: ATCC 29212, 24 h; procedure, shortened: as §1
Escherichia coli [7] = test: Inhibition of Escherichia coli RNA topoisomerase-1 using circular RNA as substrate 10 uM after 1.5 hrs by SDS-PAGE analysis; procedure, shortened: as §3
DNA topoisomerase 1 = biological target: T1, DNA topoisomerase 1 (Homo sapiens, UniProt P11387); test: Inhibition of human DNA topoisomerase 1 using plasmid pBAD-GFPuv as substrate after 30 mins by agarose gel electrophoresis
T1 sequence (P11387 whole entry): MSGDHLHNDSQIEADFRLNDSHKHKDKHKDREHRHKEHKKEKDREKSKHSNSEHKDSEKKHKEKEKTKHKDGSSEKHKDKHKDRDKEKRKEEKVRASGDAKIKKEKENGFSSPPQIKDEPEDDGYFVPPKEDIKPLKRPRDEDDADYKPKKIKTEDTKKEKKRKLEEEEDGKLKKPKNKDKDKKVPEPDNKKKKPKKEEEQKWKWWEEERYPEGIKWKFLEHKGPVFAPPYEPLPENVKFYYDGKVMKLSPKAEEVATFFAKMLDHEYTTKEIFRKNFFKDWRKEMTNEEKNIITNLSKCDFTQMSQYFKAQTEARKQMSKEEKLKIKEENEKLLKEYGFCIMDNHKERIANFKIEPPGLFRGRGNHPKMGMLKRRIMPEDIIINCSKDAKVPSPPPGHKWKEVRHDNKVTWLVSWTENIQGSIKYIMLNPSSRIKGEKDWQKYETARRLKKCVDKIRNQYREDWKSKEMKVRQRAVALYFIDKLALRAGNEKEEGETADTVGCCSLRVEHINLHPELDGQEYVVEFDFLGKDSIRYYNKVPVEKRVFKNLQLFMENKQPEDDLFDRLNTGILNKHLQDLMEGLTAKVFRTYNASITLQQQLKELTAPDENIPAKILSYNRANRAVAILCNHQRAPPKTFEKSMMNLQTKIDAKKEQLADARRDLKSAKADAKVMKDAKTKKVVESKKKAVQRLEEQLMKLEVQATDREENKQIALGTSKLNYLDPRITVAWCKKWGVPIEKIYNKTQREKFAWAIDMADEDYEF

Staphylococcus aureus [8] = test: Antibacterial activity against Staphylococcus aureus ATCC 33591 after 24 hrs by microbroth dilution method; assay type: functional; settings: ATCC 33591, 24 h; procedure, shortened: as §1
Staphylococcus aureus [9] = test: Antibacterial activity against Staphylococcus aureus ATCC 29213 after 24 hrs by microbroth dilution method; assay type: functional; settings: ATCC 29213, 24 h; procedure, shortened: as §1
[10] = Inhibition of human DNA topoisomerase 2 using plasmid pBAD-GFPuv as substrate after 30 mins by agarose gel electrophoresis
Procedure, shortened: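 Compound at 5–50 μM final, 30 min at 37 °C. Phenol extraction, 1% agarose electrophoresis, ethidium stain. IC50 = concentration at which 50% of DNA remains (−) supercoiled.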

Escherichia coli [11] = test: Antibacterial activity against Escherichia coli K-12 after 24 hrs by microbroth dilution method; assay type: functional; settings: K-12, 24 h; procedure, shortened: as §1
[12] = Binding affinity to dA60.dT60 B-DNA duplex (unknown origin) assessed as induction of biphasic transition at <5 uM by UV-vis spectrophotometric analysis
[13] = Binding affinity to dA60.dT60 B-DNA duplex (unknown origin) assessed as change in melting temperature at 10 uM by UV-vis spectrophotometric analysis
Procedure, shortened: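 UV melting of dA60·dT60 at 1 μM/duplex with compound at 10 μM. Buffer 10 mM sodium cacodylate, 0.1 mM EDTA, 100 mM NaCl, pH 7.0; duplex pre-annealed from 95 °C. Compound stocks in DMSO diluted into buffer. Heating at 0.2 °C/min, monitored at 260 nm, points every 1.0 °C; Tm taken from derivatives.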

Staphylococcus aureus [14] = test: Antibacterial activity against methicillin-resistant Staphylococcus aureus 33591 after 24 hrs by microbroth dilution method; assay type: functional; settings: Staphylococcus aureus, 33591, 24 h; procedure, shortened: as §2
Escherichia coli [15] = test: Inhibition of Escherichia coli RNA topoisomerase 1 using circular RNA as substrate up to 80 uM after 1.5 hrs by SDS-PAGE analysis
Procedure, shortened: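 E. coli topoisomerase I (10 nM) premixed in reaction buffer with inhibitor diluted in DMSO, then circular RNA substrate added; 1.5 h. DMSO-only control included. Final inhibitor 2.5 to 80 μM. Stopped with proteinase K/SDS/EDTA. Trefoil RNA knot product resolved from substrate on 15% TBE-urea gels and detected by autoradiography.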

[16] = Cytotoxicity against human PCS-201-010 cells after 48 hrs by SRB assay; assay type: cell-based; settings: PCS-201-010, 48 h; procedure, shortened: as §4

| Structure (SMILES) | MIC (Acinetobacter baumannii) | MIC (Enterococcus faecium) | MIC [1] | MIC (Enterobacter cloacae) | inhibition (Escherichia coli [2]) | MIC (Citrobacter freundii) | MIC (Escherichia coli [4]) | MIC (Staphylococcus aureus [5]) | MIC (Pseudomonas aeruginosa) | MIC (Klebsiella pneumoniae) | MIC (Shigella flexneri) | IC50 [6] | MIC (Enterococcus faecalis) | IC50 (DNA topoisomerase 1) | MIC (Staphylococcus aureus [8]) | MIC (Staphylococcus aureus [9]) | MIC (Escherichia coli [11]) | Activity [12] | ΔTm [13] | MIC (Staphylococcus aureus [14]) | other results |
| --- | --- | --- | --- | --- | --- | --- | --- | --- | --- | --- | --- | --- | --- | --- | --- | --- | --- | --- | --- | --- | --- |
| C#CCOc1ccc(-c2nc3ccc(-c4nc5ccc(N6CCN(C)CC6)cc5[nH]4)cc3[nH]2)cc1 | > 32 mg/L | 1 to 2 mg/L (≈ 2.16 to 4.32 µM) | 1 to 2 mg/L (≈ 2.16 to 4.32 µM) | 32 mg/L (≈ 69.2 µM) | inactive | 4 mg/L (≈ 8.65 µM) | 8 mg/L (≈ 17.3 µM) | 1 to 2 mg/L (≈ 2.16 to 4.32 µM) | 16 mg/L (≈ 34.6 µM) | > 32 mg/L | 1 to 2 mg/L (≈ 2.16 to 4.32 µM) | – | – | – | – | – | – | – | – | – | inhibition (Escherichia coli [3]): inactive; Activity (DU-145): Toxic |
| C#CCOCCCCCCCCCCOc1ccc(-c2nc3ccc(-c4nc5ccc(N6CCN(C)CC6)cc5[nH]4)cc3[nH]2)cc1 | > 32 mg/L | > 32 mg/L | > 32 mg/L | > 32 mg/L | – | > 32 mg/L | > 32 mg/L | > 32 mg/L | 16 to 32 mg/L (≈ 25.9 to 51.7 µM) | > 32 mg/L | > 32 mg/L | 12.2 µM | 16 to 32 mg/L (≈ 25.9 to 51.7 µM) | > 50 µM | > 32 mg/L | > 32 mg/L | 2 to 4 mg/L (≈ 3.23 to 6.46 µM) | Active | 5.6 °C | > 32 mg/L | inhibition (Escherichia coli [7]): Active; IC50 [10]: > 50 µM; IC50 (DU-145): > 10 µM |
| CCOc1ccc2nc3cc(N)ccc3c(N)c2c1 | – | – | – | – | – | – | – | – | – | – | – | – | – | – | – | – | – | – | – | – | inhibition (Escherichia coli [15]): inactive |
| C#CCOCCCCCCCCCCCCOc1ccc(-c2nc3ccc(-c4nc5ccc(N6CCN(C)CC6)cc5[nH]4)cc3[nH]2)cc1 | > 32 mg/L | ≥ 32 mg/L | > 32 mg/L | > 32 mg/L | – | > 32 mg/L | 16 mg/L (≈ 24.7 µM) | > 32 mg/L | 16 mg/L (≈ 24.7 µM) | > 32 mg/L | > 32 mg/L | 4 µM | 16 to 32 mg/L (≈ 24.7 to 49.5 µM) | > 50 µM | 16 to 32 mg/L (≈ 24.7 to 49.5 µM) | 16 to 32 mg/L (≈ 24.7 to 49.5 µM) | 16 mg/L (≈ 24.7 µM) | Active | 1.2 °C | > 32 mg/L | inhibition (Escherichia coli [7]): Active; inhibition (Escherichia coli [3]): inactive; IC50 (DU-145): > 10 µM; IC50 [16]: > 10 µM |
| C#CCOCCCCCCOc1ccc(-c2nc3ccc(-c4nc5ccc(N6CCN(C)CC6)cc5[nH]4)cc3[nH]2)cc1 | > 32 mg/L | > 32 mg/L | > 32 mg/L | > 32 mg/L | inactive | > 32 mg/L | 16 to 32 mg/L (≈ 28.4 to 56.9 µM) | > 32 mg/L | 16 to 32 mg/L (≈ 28.4 to 56.9 µM) | > 32 mg/L | > 32 mg/L | 3.2 µM | 16 to 32 mg/L (≈ 28.4 to 56.9 µM) | > 50 µM | 16 to 32 mg/L (≈ 28.4 to 56.9 µM) | 16 to 32 mg/L (≈ 28.4 to 56.9 µM) | 8 mg/L (≈ 14.2 µM) | Active | 18.3 °C | > 32 mg/L | Activity (DU-145): Toxic |
